pIC50: −log10 of the molar value.
Assays:
[1] = test system: L1210; experiment: Cytotoxicity against mouse L1210 cells at 0.3 ug by disk diffusion assay; assay type: functional
Method in brief: (§1)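 15 µL of sample dried overnight on 6.5 mm filter disk. Disk placed near edge of 60 mm dish of cells plated in soft agar, incubated 7-10 days. Zone of inhibition measured from disk edge to start of normal-sized colony formation, disk diameter taken as 200 units. Overly toxic samples diluted 1:4 or 1:10 and retested.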

[2] = test system: HCT-116; experiment: Cytotoxicity against human HCT116 cells at 30 ug by disk diffusion assay; assay type: functional; method in brief: as §1
[3] = test system: CCRF-CEM; experiment: Cytotoxicity against human CEM cells at 30 ug by disk diffusion assay; assay type: functional; method in brief: as §1
[4] = Cytotoxicity against human CFU-GM cells at 3 ug by disk diffusion assay; assay type: functional; method in brief: as §1
[5] = test system: MC-38; experiment: Cytotoxicity against mouse Colon 38 cells at 30 ug by disk diffusion assay; assay type: functional; method in brief: as §1
[6] = Cytotoxicity against human CFU-GM cells at 0.3 ug by disk diffusion assay; assay type: functional; method in brief: as §1
[7] = Cytotoxicity against human CFU-GM cells at 30 ug by disk diffusion assay; assay type: functional; method in brief: as §1
[8] = test system: L1210; experiment: Cytotoxicity against mouse L1210 cells at 30 ug by disk diffusion assay; assay type: functional; method in brief: as §1
[9] = test system: L1210; experiment: Cytotoxicity against mouse L1210 cells at 3 ug by disk diffusion assay; assay type: functional; method in brief: as §1
[10] = Cytotoxicity against human H125M cells at 30 ug by disk diffusion assay; assay type: functional; method in brief: as §1
[11] = test system: MC-38; experiment: Cytotoxicity against mouse Colon 38 cells at 3 ug by disk diffusion assay; assay type: functional; method in brief: as §1
[12] = test system: MC-38; experiment: Cytotoxicity against mouse Colon 38 cells at 0.3 ug by disk diffusion assay; assay type: functional; method in brief: as §1
[13] = Cytotoxicity against human CFU-GM cells at 3.75 ug by disk diffusion assay; assay type: functional; method in brief: as §1
[14] = test system: HCT-116; experiment: Cytotoxicity against human HCT116 cells at 60 ug by disk diffusion assay; assay type: functional; method in brief: as §1
[15] = test system: MC-38; experiment: Cytotoxicity against mouse Colon 38 cells at 15 ug by disk diffusion assay; assay type: functional; method in brief: as §1
[16] = Cytotoxicity against human CFU-GM cells at 15 ug by disk diffusion assay; assay type: functional; method in brief: as §1
[17] = Inhibition of bovine heart mitochondrial complex1 activity; set-up: species or system Bos taurus
Method in brief: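 Bovine heart submitochondrial particles, 15 µg/mL, in 0.25 M sucrose, 1 mM MgCl2, 50 mM phosphate pH 7.5. Inhibitor added at various concentrations and equilibrated 5 min. Reaction started with 150 µM NADH and followed spectrophotometrically at 340 nm. IC50 derived.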

[18] = test system: MC-38; experiment: Cytotoxicity against mouse Colon 38 cells at 60 ug by disk diffusion assay; assay type: functional; method in brief: as §1
[19] = test system: L1210; experiment: Cytotoxicity against mouse L1210 cells at 3.75 ug by disk diffusion assay; assay type: functional; method in brief: as §1
[20] = Cytotoxicity against human H125M cells at 60 ug by disk diffusion assay; assay type: functional; method in brief: as §1
[21] = test system: MC-38; experiment: Cytotoxicity against mouse Colon 38 cells at 3.75 ug by disk diffusion assay; assay type: functional; method in brief: as §1
[22] = test system: CCRF-CEM; experiment: Cytotoxicity against human CEM cells at 60 ug by disk diffusion assay; assay type: functional; method in brief: as §1
[23] = test system: L1210; experiment: Cytotoxicity against mouse L1210 cells at 60 ug by disk diffusion assay; assay type: functional; method in brief: as §1
[24] = test system: HCT-116; experiment: Cytotoxicity against human HCT116 cells; assay type: functional, cell-based
[25] = Cytotoxicity against human CFU-GM cells at 60 ug by disk diffusion assay; assay type: functional; method in brief: as §1
[26] = test system: L1210; experiment: Cytotoxicity against mouse L1210 cells at 15 ug by disk diffusion assay; assay type: functional; method in brief: as §1
[27] = test system: HCT-116; experiment: Cytotoxicity against human HCT116 cells assessed as surviving fraction at 0.1 ug/ml after 2 hrs; assay type: functional
Method in brief: (§2)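 HCT-116 cells exposed to drug at 0.001-10 µg/mL for 2 h, 24 h or continuously (168 h). Surviving clonogenic cells counted. 90% kill (S10) used as comparison point.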

[28] = test system: HCT-116; experiment: Cytotoxicity against human HCT116 cells assessed as surviving fraction at 0.01 ug/ml after 168 hrs; assay type: functional; method in brief: as §2
[29] = test system: HCT-116; experiment: Cytotoxicity against human HCT116 cells assessed as surviving fraction at 1 ug/ml after 2 hrs; assay type: functional; method in brief: as §2
[30] = test system: HCT-116; experiment: Cytotoxicity against human HCT116 cells assessed as surviving fraction at 0.1 ug/ml after 168 hrs; assay type: functional; method in brief: as §2
[31] = test system: HCT-116; experiment: Cytotoxicity against human HCT116 cells assessed as surviving fraction at 1 ug/ml after 168 hrs; assay type: functional; method in brief: as §2
[32] = test system: HCT-116; experiment: Cytotoxicity against human HCT116 cells assessed as surviving fraction at 10 ug/ml after 168 hrs; assay type: functional; method in brief: as §2
[33] = test system: HCT-116; experiment: Cytotoxicity against human HCT116 cells assessed as surviving fraction at 0.0001 ug/ml after 2 hrs; assay type: functional
[34] = test system: HCT-116; experiment: Cytotoxicity against human HCT116 cells assessed as surviving fraction at 0.0001 ug/ml after 24 hrs; assay type: functional
[35] = test system: MC-38; experiment: Cytotoxicity against mouse Colon 38 cells at 0.94 ug by disk diffusion assay; assay type: functional; method in brief: as §1
[36] = test system: HCT-116; experiment: Cytotoxicity against human HCT116 cells assessed as surviving fraction at 0.01 ug/ml after 24 hrs; assay type: functional; method in brief: as §2
[37] = test system: HCT-116; experiment: Cytotoxicity against human HCT116 cells assessed as surviving fraction at 10 ug/ml after 2 hrs; assay type: functional; method in brief: as §2
[38] = test system: HCT-116; experiment: Cytotoxicity against human HCT116 cells assessed as surviving fraction at 0.0001 ug/ml after 168 hrs; assay type: functional
[39] = test system: HCT-116; experiment: Cytotoxicity against human HCT116 cells assessed as surviving fraction at 1 ug/ml after 24 hrs; assay type: functional; method in brief: as §2
[40] = Cytotoxicity against human H125M cells at 15 ug by disk diffusion assay; assay type: functional; method in brief: as §1
[41] = test system: HCT-116; experiment: Cytotoxicity against human HCT116 cells assessed as surviving fraction at 0.001 ug/ml after 2 hrs; assay type: functional; method in brief: as §2
[42] = test system: HCT-116; experiment: Cytotoxicity against human HCT116 cells assessed as surviving fraction at 10 ug/ml after 24 hrs; assay type: functional; method in brief: as §2
[43] = test system: HCT-116; experiment: Cytotoxicity against human HCT116 cells assessed as surviving fraction at 0.1 ug/ml after 24 hrs; assay type: functional; method in brief: as §2
[44] = test system: HCT-116; experiment: Cytotoxicity against human HCT116 cells at 15 ug by disk diffusion assay; assay type: functional; method in brief: as §1
[45] = test system: L1210; experiment: Cytotoxicity against mouse L1210 cells at 0.94 ug by disk diffusion assay; assay type: functional; method in brief: as §1
[46] = test system: HCT-116; experiment: Cytotoxicity against human HCT116 cells assessed as surviving fraction at 0.001 ug/ml after 168 hrs; assay type: functional; method in brief: as §2
[47] = test system: HCT-116; experiment: Cytotoxicity against human HCT116 cells assessed as surviving fraction at 0.001 ug/ml after 24 hrs; assay type: functional; method in brief: as §2
[48] = test system: CCRF-CEM; experiment: Cytotoxicity against human CEM cells at 15 ug by disk diffusion assay; assay type: functional; method in brief: as §1
[49] = test system: HCT-116; experiment: Cytotoxicity against human HCT116 cells assessed as surviving fraction at 0.01 ug/ml after 2 hrs; assay type: functional; method in brief: as §2
[50] = Cytotoxicity against human CFU-GM cells at 0.94 ug by disk diffusion assay; assay type: functional; method in brief: as §1

Structure (SMILES): C[C@H]1C=C(C[C@H](O)CCCCCCCCCC[C@@H](O)[C@H]2CC[C@H]([C@H]3CC[C@H]([C@H](O)CCCCCCCCCCO)O3)O2)C(=O)O1
- inhibition zone (IZ) [1]: 50 Zone units
- inhibition zone (IZ) [2]: 600 Zone units
- inhibition zone (IZ) [3]: 150 Zone units
- inhibition zone (IZ) [4]: 550 Zone units
- inhibition zone (IZ) [5]: 800 Zone units
- inhibition zone (IZ) [6]: 450 Zone units
- inhibition zone (IZ) [7]: 650 Zone units
- inhibition zone (IZ) [8]: 200 Zone units
- inhibition zone (IZ) [9]: 100 Zone units
- inhibition zone (IZ) [10]: 500 Zone units
- inhibition zone (IZ) [11]: 600 Zone units
- inhibition zone (IZ) [12]: 450 Zone units

Structure (SMILES): CCCCCCCCCC[C@@H](O)[C@H]1CC[C@H]([C@H]2CC[C@H]([C@@H](O)CCCCCCCCCC[C@@H](O)CC3=C[C@H](C)OC3=O)O2)O1
- inhibition zone (IZ) [13]: 0 Zone units
- inhibition zone (IZ) [14]: 600 Zone units
- inhibition zone (IZ) [15]: 750 Zone units
- inhibition zone (IZ) [16]: 100 Zone units
- pIC50 [17]: 8.48
- inhibition zone (IZ) [18]: 800 Zone units
- inhibition zone (IZ) [19]: 50 Zone units
- inhibition zone (IZ) [20]: 250 Zone units
- inhibition zone (IZ) [21]: 650 Zone units
- inhibition zone (IZ) [22]: 100 Zone units
- inhibition zone (IZ) [23]: 400 Zone units
- pIC50 [24]: 7.57
- inhibition zone (IZ) [25]: 600 Zone units
- inhibition zone (IZ) [26]: 400 Zone units

Structure (SMILES): CCCCCCCCCCC(O)C1CCC(C2CCC(C(O)CCCCCCCC[C@H](O)CC3=C[C@@H](C)OC3=O)O2)O1 (stereo partly specified) [ASIMICIN]
- inhibition zone (IZ) [13]: 500 Zone units
- Activity [27]: 0.98
- Activity [28]: 0.001
- Activity [29]: 0.8
- inhibition zone (IZ) [15]: 900 Zone units
- inhibition zone (IZ) [16]: 300 Zone units
- Activity [30]: 0.001
- pIC50 [17]: 8.92
- inhibition zone (IZ) [18]: 800 Zone units
- Activity [31]: 0.001
- inhibition zone (IZ) [19]: 400 Zone units
- Activity [32]: 0.001
- Activity [33]: 0.97
- Activity [34]: 1
- inhibition zone (IZ) [35]: 650 Zone units
- Activity [36]: 0.73
- Activity [37]: 0.66
- Activity [38]: 0.66
- Activity [39]: 0.48
- inhibition zone (IZ) [40]: 300 Zone units
- Activity [41]: 0.94
- Activity [42]: 0.12
- Activity [43]: 0.54
- inhibition zone (IZ) [21]: 950 Zone units
- inhibition zone (IZ) [44]: 600 Zone units
- inhibition zone (IZ) [45]: 150 Zone units
- inhibition zone (IZ) [23]: 600 Zone units
- Activity [46]: 0.001
- pIC50 [24]: 9.29
- Activity [47]: 0.88
- inhibition zone (IZ) [48]: 200 Zone units
- Activity [49]: 0.8
- inhibition zone (IZ) [25]: 600 Zone units
- inhibition zone (IZ) [26]: 200 Zone units
- inhibition zone (IZ) [50]: 0 Zone units
